Measured values from ChEMBL document CHEMBL4196194, “De Novo Design of α-Helical Lipopeptides Targeting Viral Fusion Proteins: A Promising Strategy for Relatively Broad-Spectrum Antiviral Drug Discovery” (J Med Chem, 2018).
Active and inactive are the calls of the source. The rule behind the calls is not given here. Where a SMILES comes first, the peptide text is derived from it. [ ]: non-standard residue; d: D form. The star is where a group is joined. Palmitoyl = CCCCCCCCCCCCCCCC(=O)*; βAla = NCCC(=O)O

Experiments:
[1] = system: Influenza A virus; conditions: A/Puerto Rico/8/1934(H1N1), 0.1 to 1000 uM
[2] = system: Influenza A virus; experiment: Inhibition of influenza A virus infected in MDCK cells assessed as inhibition of viral load treated with compound at 0 to 10 hrs post-infection by RT-qPCR method based time of addition assay; format: functional
In short: (§1)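 MDCK cells (2.0 × 10^5/well) washed with PBS, virus adsorbed (MOI 0.05) 60 min at 4 °C, washed, then compound present only during 0–10, 0–2, 2–5, 5–8 or 8–10 h postinfection; cultured in fresh medium to 10 h, total RNA extracted, viral load by absolute one-step RT-qPCR; triplicate, versus PBS control.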

[3] = system: Influenza A virus; experiment: Antiviral activity against influenza A virus assessed as inhibition of viral replicon activity up to 100 uM incubated for 30 hrs by firefly luciferase reporter gene assay; format: functional, organism-based
In short: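 HEK293T cells (2.5 × 10^4/well) transfected with plasmids for NP, PB1, PB2, PA plus p0LN-S-Luc firefly and pRL-SV40 Renilla reporters; serially diluted compound added 6 h post-transfection, luciferase read after 30 h by Dual-Glo. Activity = firefly/Renilla ratio; % inhibition normalized to positive and negative controls, curve-fitted; three independent measurements.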

[4] = system: Middle East respiratory syndrome-related coronavirus; experiment: Binding affinity to MERS-CoV spike protein synthetic peptide HR1P assessed as changes in alpha-helical structures at 10 uM at pH 7.4 by CD spectroscopy
In short: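 Peptides at 10 μM final. HR1P incubated with test peptide 30 min at 25 °C in 10 mM phosphate, pH 7.4; N66 30 min at 30 °C in 10 mM sodium acetate/10 mM sodium phosphate/150 mM NaCl, pH 5.0; measured at 25 °C. Mean residue ellipticity; helicity from −33000 deg cm2 dmol−1 = 100%.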

[5] = system: Influenza A virus; experiment: Inhibition of influenza A virus infected in MDCK cells assessed as inhibition of viral load treated with compound at 0 to 2 hrs post-infection by RT-qPCR method based time of addition assay; format: functional
In short: as §1

[6] = system: Influenza A virus; experiment: Inhibition of influenza A virus infected in MDCK cells assessed as inhibition of viral load treated with compound at 5 to 8 hrs post-infection by RT-qPCR method based time of addition assay; format: functional, organism-based
In short: as §1

[7] = AUC (0 to t) in Sprague-Dawley rat at 5 mg/kg, iv administered as single dose by LC-MS/MS analysis; format: ADME, organism-based; conditions: in vivo
[8] = Selectivity index, ratio of CC50 for cytotoxicity in MDCK cells to EC50 for antiviral activity against Influenza A virus (A/Hong Kong/8/1968([…])) infected in HEK293T cells; format: toxicity, cell-based; conditions: dog
[9] = system: Middle East respiratory syndrome-related coronavirus; experiment: Antiviral activity against MERS-CoV pseudovirus infected in human HuH7 cells treated with 30 mins pre-treated pseudovirus/compopund mixture and measured after 48 hrs by luciferase reporter assay; format: functional, organism-based
In short: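 Serially diluted peptide premixed with MERS-CoV pseudovirus 30 min at 37 °C, then added to Huh-7 cells; medium replaced at 12 h postinfection and cells cultured a further 48 h at 37 °C before luciferase read-out.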

[10] = Cytotoxicity in human TZM-bl cells; format: cell-based

## CCCCCCCCCCCCCCCC(=O)NCCCC[C@H](NC(=O)CCNC(=O)[C@H](CCCCN)NC(=O)[C@H](CCCCN)NC(=O)[C@H](CCC(N)=O)NC(=O)[C@@H](NC(=O)[C@H](CCC(=O)O)NC(=O)[C@H](CCC(=O)O)NC(=O)[C@@H](NC(=O)[C@H](CCCCN)NC(=O)[C@H](CCCCN)NC(=O)[C@H](CCC(N)=O)NC(=O)[C@@H](NC(=O)[C@H](CCC(=O)O)NC(=O)[C@H](CCC(=O)O)NC(=O)[C@@H](NC(=O)[C@H](CCCCN)NC(=O)[C@H](CCCCN)NC(=O)[C@H](CCC(N)=O)NC(=O)[C@@H](NC(=O)[C@H](CCC(=O)O)NC(=O)[C@H](CCC(=O)O)NC(=O)[C@@H](NC(=O)[C@H](CCCCN)NC(=O)[C@H](CCCCN)NC(=O)[C@H](CCC(N)=O)NC(=O)[C@@H](NC(=O)[C@H](CCC(=O)O)NC(=O)[C@H](CCC(=O)O)NC(=O)[C@@H](NC(=O)[C@H](CCCCN)NC(=O)[C@H](CCCCN)NC(=O)[C@H](CCC(N)=O)NC(=O)[C@@H](NC(=O)[C@H](CCC(=O)O)NC(=O)[C@H](CCC(=O)O)NC(=O)[C@@H](NC(C)=O)[C@@H](C)CC)[C@@H](C)CC)[C@@H](C)CC)[C@@H](C)CC)[C@@H](C)CC)[C@@H](C)CC)[C@@H](C)CC)[C@@H](C)CC)[C@@H](C)CC)[C@@H](C)CC)C(N)=O (Ac-IEEIQKKIEEIQKKIEEIQKKIEEIQKKIEEIQKK[βAla]K(Palmitoyl)-NH2)
[1]
  inhibition: inactive
[2]
  inhibition (INH): 60%
[3]
  inhibition: inactive
[4]
  Activity: Active
[5]
  inhibition (INH): 60%
[6]
  inhibition: inactive
[7]
  AUC(0-t): 235 µg·h/mL
[8]
  selectivity ratio: > 143
[9]
  Activity: Active
[10]
  CC50: > 100 µM
